Results on six compounds are retold here after ChEMBL document CHEMBL4052828, “Discovery of 4-((7H-Pyrrolo[2,3-d]pyrimidin-4-yl)amino)-N-(4-((4-methylpiperazin-1-yl)methyl)phenyl)-1H-pyrazole-3-carboxamide (FN-1501), an FLT3- and CDK-Kinase Inhibitor with Potentially High Efficiency against Acute Myelocytic Leukemia” (J Med Chem, 2018).

Each structure is given as a SMILES string. The source made the active and inactive calls. The calls are words filed in the database; no cut-off is given here.

For one data set, the target named is CDK2/Cyclin A1 (Homo sapiens, UniProt P24941). The data set can be described thus: Inhibition of human CDK2/Cyclin A1 using histone H1 as substrate preincubated for 20 mins followed by [gamma-33P]-ATP addition measure after 120 mins by filter binding method. The data set is classed as protein-complex assay. The method in brief:
(§1)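 Compound preincubated with kinase 20 min at room temperature. Filter-binding read-out, curve-fitted IC50; mean ± SD of three independent experiments.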

The target in data set [1] is T1, Receptor-type tyrosine-protein kinase FLT3 (Homo sapiens, UniProt P36888).
T1 sequence (P36888 whole entry): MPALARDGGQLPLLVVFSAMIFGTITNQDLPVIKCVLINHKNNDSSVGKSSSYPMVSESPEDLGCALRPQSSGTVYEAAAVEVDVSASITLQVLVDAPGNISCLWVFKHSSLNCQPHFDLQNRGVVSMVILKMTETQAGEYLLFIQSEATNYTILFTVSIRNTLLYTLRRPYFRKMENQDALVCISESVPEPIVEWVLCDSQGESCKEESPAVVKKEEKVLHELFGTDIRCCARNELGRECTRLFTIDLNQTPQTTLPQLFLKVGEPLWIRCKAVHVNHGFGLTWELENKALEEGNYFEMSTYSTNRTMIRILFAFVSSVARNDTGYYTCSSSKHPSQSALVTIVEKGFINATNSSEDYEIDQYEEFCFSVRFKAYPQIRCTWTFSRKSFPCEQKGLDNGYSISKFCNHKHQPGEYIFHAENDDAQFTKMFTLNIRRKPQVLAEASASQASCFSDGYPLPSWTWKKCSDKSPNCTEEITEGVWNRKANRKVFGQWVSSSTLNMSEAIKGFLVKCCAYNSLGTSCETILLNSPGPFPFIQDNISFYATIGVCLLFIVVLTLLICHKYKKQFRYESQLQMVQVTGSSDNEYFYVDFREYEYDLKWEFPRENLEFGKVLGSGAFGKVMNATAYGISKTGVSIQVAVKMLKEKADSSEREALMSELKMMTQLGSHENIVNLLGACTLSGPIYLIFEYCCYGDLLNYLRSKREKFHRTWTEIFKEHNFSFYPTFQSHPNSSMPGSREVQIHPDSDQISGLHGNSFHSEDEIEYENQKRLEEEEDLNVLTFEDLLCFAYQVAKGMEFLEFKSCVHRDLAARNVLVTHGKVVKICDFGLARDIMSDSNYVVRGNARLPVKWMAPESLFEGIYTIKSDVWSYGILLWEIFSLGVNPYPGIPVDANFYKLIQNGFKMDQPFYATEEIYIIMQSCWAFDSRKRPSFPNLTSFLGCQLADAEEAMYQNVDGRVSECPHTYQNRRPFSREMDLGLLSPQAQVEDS
The data set can be described thus: Inhibition of human FLT3 using EAIYAAPFAKKK as substrate preincubated for 20 mins followed by [gamma-33P]-ATP addition measure after 120 mins by filter binding method. The method in brief: as §1

Data set [2] has as its system MV4-11. The data set can be described thus: Growth inhibition of human MV4-11 cells after 72 hrs by CellTiter-Glo assay. The data set is classed as functional, cell-based. The following applies: MV4-11, 72 h. The method in brief:
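MV4-11 cells grown in IMDM with 10% FBS, 2% L-glutamine and 1% pen/strep at 37 °C, 5% CO2. Seeded at 10000 cells/well and exposed to compound at various concentrations for 72 h. Viability read by CellTiter-Glo luminescence.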
(In general: Cellular ATP, detected with luciferase, serves as a proxy for viable cell number.)

Data set [3] in a line: Lipophilicity, log P of the compound. The data set is classed as physicochemical. To be noted: octanol/water.
Data set [4] deals with MV4-11. The data set can be described thus: Induction of apoptosis in human MV4-11 cells assessed as early apoptotic cells at 2 uM after 24 hrs by annexin V-FITC/propidium iodide staining-based flow cytometric method (reference value: 3.54%). It counts as functional. In general terms: A flow cytometer gives signals particle by particle.
The test system of data set [5] is MV4-11. The experiment in a line: Induction of apoptosis in human MV4-11 cells assessed as late apoptotic cells at 2 uM after 24 hrs by annexin V-FITC/propidium iodide staining-based flow cytometric method (reference value: 2.54%). It counts as functional.
The test system of data set [6] is MV4-11. The data set can be described thus: Cell cycle arrest in human MV4-11 cells assessed as accumulation at G0/G1 phase at 0.2 uM after 24 hrs by propidium iodide/BrdU staining-based flow cytometric method. It counts as functional. The method in brief: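 Cells treated with compound for 24 h, then fixed. Double-stained with propidium iodide and BrdU for flow cytometric analysis of cell cycle distribution.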
(In general: Dividing cells build labelled thymidine or BrdU into new DNA.)

In data set [7] the target is Receptor-type tyrosine-protein kinase FLT3 (Homo sapiens) (UniProt P36888). The following applies: 1 uM.
Data set [8] has the same target. To be noted: 1 uM. This is another data set of the same source.
The target is the same in data set [9]. To be noted: 1 uM. This is another data set of the same source.
For data set [10] the target is unchanged. The following applies: 1 uM. This is another data set of the same source.
Data set [11] has as its target Cyclin-dependent kinase 4/cyclin D1 (Homo sapiens, UniProt P11802). The experiment in a line: Inhibition of human CDK4/Cyclin D1 using RB protein as substrate preincubated for 20 mins followed by [gamma-33P]-ATP addition measure after 120 mins by filter binding method. It counts as protein-complex assay. The essentials:
(§2)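 Compound preincubated with kinase 20 min at room temperature. Reaction started with 10 μM [γ-33P]ATP and run 120 min at 25°C. Filter-binding read-out, curve-fitted IC50; mean ± SD of three independent experiments.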

Another data set deals with CDK6/cyclin D1 (Homo sapiens, UniProt Q00534). The experiment in a line: Inhibition of human CDK6/Cyclin D1 using RB protein as substrate preincubated for 20 mins followed by [gamma-33P]-ATP addition measure after 120 mins by filter binding method. The data set is classed as protein-complex assay. The essentials:
as §2

For data set [12], the target named is ALK tyrosine kinase receptor (Homo sapiens, UniProt Q9UM73). The experiment in a line: Inhibition of human ALK using poly[Glu:Tyr] (4:1) as substrate preincubated for 20 mins followed by [gamma-33P]-ATP addition measure after 120 mins by filter binding method. The essentials:
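Compound in DMSO was added to the kinase mixture for 20 min at room temperature. The reaction was started with 10 μM [γ-33P]ATP and run 120 min at 25 °C.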

Another data set deals with RS4-11. The experiment in a line: Growth inhibition of human RS4:11 cells after 72 hrs by CellTiter-Glo assay. The data set is classed as functional. The following applies: RS4-11, 72 h.
Another data set concerns MCF7. The data set can be described thus: Growth inhibition of human MCF7 cells after 72 hrs by CellTiter-Glo assay. It counts as functional. To be noted: MCF7, 72 h.
The test system of the next data set is HCT-116. The data set can be described thus: Growth inhibition of human HCT116 cells after 72 hrs by CellTiter-Glo assay. It counts as functional. To be noted: HCT-116, 72 h.
The next data set concerns NCI-H82. The data set can be described thus: Growth inhibition of human NCI-H82 cells after 72 hrs by CellTiter-Glo assay. The following applies: NCI-H82, 72 h. It counts as functional.
Another data set concerns MGC-803. The data set can be described thus: Growth inhibition of human MGC803 cells after 72 hrs by CellTiter-Glo assay. The following applies: MGC-803, 72 h. It counts as functional.
The subject of data set [13] is MV4-11. The data set can be described thus: Growth inhibition of human MV4-11 cells at 1 uM after 72 hrs by CellTiter-Glo assay relative to control. It counts as functional. To be noted: MV4-11, 72 h, read-out: GI.
A short description of data set [14]: Terminal half life in human liver microsomes by LC-MS/MS analysis. The data set is classed as ADME, microsome. To be noted: read-out: beta t1/2 (converted). The method in brief:
(§3)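 Metabolic stability measured by incubating compound in human, rat, mouse, dog and monkey liver microsomes. Terminal t1/2 determined.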

Data set [15] can be described thus: Intrinsic clearance in human liver microsomes by LC-MS/MS analysis. The following applies: read-out: CLH. It counts as ADME, microsome.
The nature of data set [16]: Terminal half life in rat liver microsomes by LC-MS/MS analysis. To be noted: read-out: beta t1/2 (converted). It counts as ADME, microsome. The method in brief: as §3
A short description of data set [17]: Intrinsic clearance in rat liver microsomes by LC-MS/MS analysis. The data set is classed as ADME, microsome. The following applies: read-out: CLH.
Data set [18] can be described thus: Terminal half life in mouse liver microsomes by LC-MS/MS analysis. It counts as ADME, microsome. To be noted: read-out: beta t1/2 (converted). The method in brief: as §3
Data set [19] is described as follows: Intrinsic clearance in mouse liver microsomes by LC-MS/MS analysis. The data set is classed as ADME, microsome. To be noted: read-out: CLH.
Data set [20] in a line: Terminal half life in dog liver microsomes by LC-MS/MS analysis. It counts as ADME, Canis lupus familiaris, microsome. To be noted: read-out: beta t1/2 (converted). The method in brief:
as §3

Data set [21] can be described thus: Intrinsic clearance in dog liver microsomes by LC-MS/MS analysis. It counts as ADME, Canis lupus familiaris, microsome. The following applies: read-out: CLH.
Data set [22] can be described thus: Terminal half life in cynomolgus monkey liver microsomes by LC-MS/MS analysis. It counts as ADME, Macaca fascicularis, microsome. To be noted: read-out: beta t1/2 (converted). The method in brief:
as §3

A short description of data set [23]: Intrinsic clearance in cynomolgus monkey liver microsomes by LC-MS/MS analysis. The data set is classed as ADME, Macaca fascicularis, microsome. To be noted: read-out: CLH.
Data set [24] has as its system MV4-11. The data set can be described thus: Antitumor activity against human MV4-11 cells xenografted in nu/nu mouse assessed as tumor growth inhibition at 50 mg/kg, iv qd measured on day 21 relative to vehicle-treated control. The data set is classed as functional. The following applies: MV4-11, iv, 504 h, read-out: TGI. The method in brief: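 Female nu/nu mice bearing MV4-11 xenografts; dosing began once tumors reached 200 mm3. Given iv once daily for 21 days, with a vehicle-only group. Body weight and tumor size tracked relative to initial values, set as 100%. Tumors weighed at the end of the 22-day treatment period.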

Chain of Cyclin-dependent kinase 4/cyclin D1 (P11802 whole entry): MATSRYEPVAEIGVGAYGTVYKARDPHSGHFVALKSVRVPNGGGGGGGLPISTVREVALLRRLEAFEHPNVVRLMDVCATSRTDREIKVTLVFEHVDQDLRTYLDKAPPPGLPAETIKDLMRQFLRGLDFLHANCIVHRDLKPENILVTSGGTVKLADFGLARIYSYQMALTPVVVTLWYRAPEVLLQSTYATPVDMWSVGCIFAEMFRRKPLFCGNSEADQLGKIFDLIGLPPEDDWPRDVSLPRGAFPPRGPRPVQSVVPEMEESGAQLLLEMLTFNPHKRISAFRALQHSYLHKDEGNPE
Chain of Cyclin-dependent kinase 4/cyclin D1 (P24385 whole entry, further chain): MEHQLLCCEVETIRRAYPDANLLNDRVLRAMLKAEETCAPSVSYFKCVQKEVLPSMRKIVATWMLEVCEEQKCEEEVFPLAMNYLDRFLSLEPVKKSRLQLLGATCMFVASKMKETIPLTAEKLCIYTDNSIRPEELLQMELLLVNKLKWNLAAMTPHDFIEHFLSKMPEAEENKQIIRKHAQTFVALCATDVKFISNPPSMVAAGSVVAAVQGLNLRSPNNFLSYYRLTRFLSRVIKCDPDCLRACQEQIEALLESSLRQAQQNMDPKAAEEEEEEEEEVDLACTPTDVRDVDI
Chain of CDK6/cyclin D1 (P24385 whole entry): as the sequence (P24385 whole entry, further chain) above
Chain of CDK6/cyclin D1 (Q00534 whole entry): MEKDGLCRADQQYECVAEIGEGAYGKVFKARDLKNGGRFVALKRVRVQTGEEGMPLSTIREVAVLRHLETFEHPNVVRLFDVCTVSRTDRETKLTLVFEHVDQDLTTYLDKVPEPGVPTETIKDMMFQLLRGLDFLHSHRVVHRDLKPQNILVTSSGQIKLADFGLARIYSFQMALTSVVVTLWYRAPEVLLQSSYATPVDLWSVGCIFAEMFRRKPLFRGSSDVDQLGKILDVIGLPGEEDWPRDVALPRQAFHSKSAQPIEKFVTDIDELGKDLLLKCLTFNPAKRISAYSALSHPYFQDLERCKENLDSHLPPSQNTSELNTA
Chain of ALK tyrosine kinase receptor (Q9UM73 whole entry): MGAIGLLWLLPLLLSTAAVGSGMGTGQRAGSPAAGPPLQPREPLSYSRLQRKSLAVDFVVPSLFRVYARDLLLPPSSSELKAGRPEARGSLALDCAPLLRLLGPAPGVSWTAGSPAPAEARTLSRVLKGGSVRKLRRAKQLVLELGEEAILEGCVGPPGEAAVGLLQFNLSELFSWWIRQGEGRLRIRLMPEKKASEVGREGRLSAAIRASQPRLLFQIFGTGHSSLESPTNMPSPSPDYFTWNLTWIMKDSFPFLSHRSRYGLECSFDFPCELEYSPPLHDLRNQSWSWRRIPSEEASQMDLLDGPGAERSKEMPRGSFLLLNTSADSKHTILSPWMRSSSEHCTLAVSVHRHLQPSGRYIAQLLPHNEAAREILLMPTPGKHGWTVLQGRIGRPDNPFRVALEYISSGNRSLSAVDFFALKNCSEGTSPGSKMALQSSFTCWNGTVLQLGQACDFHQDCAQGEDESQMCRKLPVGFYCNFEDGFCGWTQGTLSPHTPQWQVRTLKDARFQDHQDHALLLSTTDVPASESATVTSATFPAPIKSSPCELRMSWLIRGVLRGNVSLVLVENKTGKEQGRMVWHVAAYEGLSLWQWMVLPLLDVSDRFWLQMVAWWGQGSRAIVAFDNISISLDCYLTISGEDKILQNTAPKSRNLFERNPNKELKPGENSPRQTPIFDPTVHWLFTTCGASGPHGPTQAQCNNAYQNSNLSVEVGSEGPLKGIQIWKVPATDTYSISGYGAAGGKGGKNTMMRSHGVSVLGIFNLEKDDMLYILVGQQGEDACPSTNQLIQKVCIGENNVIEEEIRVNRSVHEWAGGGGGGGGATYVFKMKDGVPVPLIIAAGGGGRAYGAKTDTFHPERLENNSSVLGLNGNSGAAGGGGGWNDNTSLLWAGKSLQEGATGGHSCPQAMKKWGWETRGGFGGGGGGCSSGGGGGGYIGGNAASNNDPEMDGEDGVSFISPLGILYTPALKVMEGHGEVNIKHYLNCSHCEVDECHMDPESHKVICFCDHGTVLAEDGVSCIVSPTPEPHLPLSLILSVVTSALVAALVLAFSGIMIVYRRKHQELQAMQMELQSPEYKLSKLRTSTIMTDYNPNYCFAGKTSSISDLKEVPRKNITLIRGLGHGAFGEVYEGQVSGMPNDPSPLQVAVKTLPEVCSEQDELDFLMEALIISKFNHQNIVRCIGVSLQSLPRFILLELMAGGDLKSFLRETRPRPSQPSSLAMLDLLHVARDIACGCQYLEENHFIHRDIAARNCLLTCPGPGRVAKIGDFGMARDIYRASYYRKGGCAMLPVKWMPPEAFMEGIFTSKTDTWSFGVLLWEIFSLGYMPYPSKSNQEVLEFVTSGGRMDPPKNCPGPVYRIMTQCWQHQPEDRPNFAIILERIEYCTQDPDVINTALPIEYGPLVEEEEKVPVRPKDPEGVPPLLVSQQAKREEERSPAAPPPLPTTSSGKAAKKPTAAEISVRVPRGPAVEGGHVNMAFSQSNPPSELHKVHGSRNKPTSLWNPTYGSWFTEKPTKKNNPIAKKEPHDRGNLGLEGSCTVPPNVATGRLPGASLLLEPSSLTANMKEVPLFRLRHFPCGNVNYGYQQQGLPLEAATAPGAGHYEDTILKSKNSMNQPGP

`O=C(Nc1ccc(CN2CCNCC2)cc1)c1n[nH]cc1Nc1ncnc2[nH]ccc12`: the IC50 on CDK2/Cyclin A1 was found to be 4.49 nM; in [1], 1.03 nM; in the data set with MV4-11 [2], 53 nM. In data set [3], this compound registered a logP of 1.22.
Turning to `O=C(Nc1ccc(CN2CCNCC2)cc1)c1n[nH]cc1Nc1ncnc2sccc12`, the IC50 at CDK2/Cyclin A1 amounted to 2.08 nM; in data set [1] it was 0.34 nM; in the data set on MV4-11 [2] it was 19 nM. This compound registered a logP in data set [3] of 2.65.
In turn, `CNC(=O)c1cc(Oc2ccc(NC(=O)Nc3ccc(Cl)c(C(F)(F)F)c3)cc2)ccn1` [SORAFENIB] displayed an IC50 in the data set on MV4-11 [2] of 4 nM. The Activity is 51.35% in the data set on MV4-11 [4] and 23.97% with MV4-11 [5]. For the same compound, in the data set with MV4-11 [6], the result was Active. In addition, the inhibition result in data set [7], in data set [8], in data set [9] and in [10] was “Active” in each case.
With `CN1CCN(Cc2ccc(NC(=O)c3n[nH]cc3Nc3ncnc4sccc34)cc2)CC1`, the IC50 on CDK2/Cyclin A1 was 5.85 to 9.47 nM; in data set [1] it was 0.438 to 0.6 nM; with MV4-11 [2], 19 nM; in data set [11] it was 3.33 to 5.57 nM; at CDK6/cyclin D1, 4.24 to 4.5 nM; in data set [12], 94.1 nM. Moreover, the GI50 in the data set with RS4-11 was 130 nM; in the data set on MCF7, 620 nM; in the data set on HCT-116 it was 370 nM; in the data set with NCI-H82, 170 nM; in the data set on MGC-803 it was 160 nM.
For `O=C(Nc1ccc(CN2CCOCC2)cc1)c1n[nH]cc1Nc1ncnc2sccc12`, the IC50 stood at 3.36 nM at CDK2/Cyclin A1, 0.623 nM in data set [1], 2.4 nM in data set [11] and 3.88 nM on CDK6/cyclin D1. The inhibition of growth at 1 µM in the data set with MV4-11 [13] stood at 98.5%. For the same compound, the GI50 with RS4-11 came out at 170 nM; in the data set with MCF7, 610 nM; with HCT-116, 580 nM; in the data set with NCI-H82, 290 nM; with MGC-803, 210 nM. In addition, the half-life was 8.28 min in data set [14]; 7.08 min in data set [16]; 7.2 min in data set [18]; 1.5 min in data set [20]; 10.9 min in data set [22]. The CLint scaled in [15] turned out to be 165 mL/min/kg; in data set [17] it was 352 mL/min/kg; in data set [19], 765 mL/min/kg; in [21] it was 1330 mL/min/kg; in data set [23], 171 mL/min/kg.
As to `Nc1ccn([C@@H]2O[C@H](CO)[C@@H](O)[C@@H]2O)c(=O)n1` [CYTARABINE], in the data set on MV4-11 [24], the inhibition in vivo at 50 mg/kg turned out to be 61.9%.

For orientation: IC50 means the concentration needed to halve the response being measured. As a reminder, the logP is a log measure of how a compound divides between an organic and an aqueous phase. A word on the GI50: it is the concentration that inhibits growth by half.
